Measurements taken from ChEMBL document CHEMBL1146177, “Total synthesis and biological evaluation of viscolin, a 1,3-diphenylpropane as a novel potent anti-inflammatory agent” (Bioorg Med Chem Lett, 2006).

Key:
[1] = test system: BV-2; assay: Inhibition of NOS-dependent nitric oxide production in mouse BV2 cells; assay type: functional, cell-based
Outline: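 Murine BV2 microglial cells. NOX activity was read as ROS production and NOS activity as NO production. DPI (NOX inhibitor) and L-NAME (NOS inhibitor) served as positive controls. IC50 is the mean ± SEM of 5–6 experiments on different days with cells from different passages.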

[2] = Inhibition of PMA-induced ROS production in human leukocytes at 25 uM; assay type: functional; settings: Leukocyte
[3] = Inhibition of PMA plus ionomycin-induced IFN-gamma production in human CD8+ leukocytes measured as mean channel fluorescence at 5 uM; assay type: functional
Outline: (§1)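 Human leukocytes were stimulated with PMA plus ionomycin. IL-2 (CD4+ Th cells) and IFN-γ (CD8+ cells) were measured by intracellular cytokine staining and read as mean channel fluorescence. Significance was tested against activator alone (P<0.05).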

[4] = Inhibition of fMLP-induced ROS production in human leukocytes at 25 uM; assay type: functional; settings: Leukocyte
[5] = test system: CD4+ve Th; assay: Inhibition of PMA plus ionomycin-induced IL2 production in human CD4+ Th cells measured as mean channel fluorescence at 25 uM; assay type: functional; outline: as §1
[6] = test system: CD4+ve Th; assay: Inhibition of PMA plus ionomycin-induced IL2 production in human CD4+ Th cells measured as mean channel fluorescence at 5 uM; assay type: functional; outline: as §1
[7] = Inhibition of PMA plus ionomycin-induced IFN-gamma production in human CD8+ leukocytes measured as mean channel fluorescence at 25 uM; assay type: functional; outline: as §1
[8] = Cytotoxicity against microglial cells at 5 uM; settings: mouse, microglia
[9] = Cytotoxicity against microglial cells at 10 uM; settings: mouse, microglia
[10] = Cytotoxicity against microglial cells at 25 uM; settings: mouse, microglia
[11] = test system: BV-2; assay: Inhibition of LPS-induced TNFalpha production in mouse BV2 cells measured as mean channel fluorescence at 5 uM
[12] = test system: BV-2; assay: Inhibition of LPS-induced TNFalpha production in mouse BV2 cells measured as mean channel fluorescence at 25 uM
[13] = test system: BV-2; assay: Inhibition of NADPH oxidase-dependent reactive oxygen species production in mouse BV2 cells
[14] = Inhibition of PMA-induced ROS production in human PMN; assay type: functional
Outline: (§2)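 Peripheral human neutrophils (PMN) or mononuclear cells (MNC) were stimulated with PMA (a PKC activator) or fMLP to induce ROS. IC50 is the mean ± SEM of 3–5 experiments on different days with cells from different donors.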

[15] = Inhibition of fMLP-induced ROS production in human PMN; assay type: functional; outline: as §2
[16] = Inhibition of PMA-induced ROS production in human mononuclear leukocytes; assay type: functional, cell-based; outline: as §2
[17] = Inhibition of fMLP-induced ROS production in human mononuclear leukocytes; assay type: functional, cell-based; outline: as §2
[18] = DPPH radical scavenging activity; assay type: functional
[19] = biological target: T1, Protein kinase C (PKC) (Homo sapiens) (UniProt O94806+P41743+P17252+P05129+Q05655+P05771+Q05513+Q02156+P24723+Q15139+Q04759); assay: Inhibition of PKC in human peripheral leucocytes at 5 uM by ELISA; assay type: cell-based
Outline: (§3)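 Protein kinase activity in human leukocytes is expressed as % inhibition relative to drug-free samples (taken as 100%). Values are the mean ± SEM of 3 experiments on different days with cells from different donors.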

[20] = Inhibition of fMLP-induced calcium mobilisation in human peripheral leukocytes at 5 uM; assay type: functional
Outline: (§4)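 Human leukocytes were preloaded with Fura-2, and intracellular Ca2+ rise was followed after fMLP stimulation. Inhibition is expressed as % of the calcium increment in drug-free samples (taken as 100%). Values are the mean ± SEM of 3 experiments on different days with different donors.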

[21] = biological target: T1, Protein kinase C (PKC) (Homo sapiens); assay: Inhibition of PKC at 25 uM by ELISA; assay type: protein assay; outline: as §3
[22] = Inhibition of fMLP-induced calcium mobilisation in human peripheral leukocytes at 25 uM; assay type: functional; outline: as §4

COc1cc(CCCc2c(OC)cc(OCc3ccccc3)c(OC)c2OC)ccc1OCc1ccccc1
IC50 [1]: 20 µM
inhibition at 25 µM [2]: 20%
Activity [3]: 59
inhibition at 25 µM [4]: 37%
Activity [5]: 102
Activity [6]: 100
Activity [7]: 65
Activity [8]: 14.6%
Activity [9]: 8.9%
Activity [10]: 9.6%
Activity [11]: 164
Activity [12]: 154

COc1cc(C/C=C/c2c(OC)cc(OCc3ccccc3)c(OC)c2OC)ccc1OCc1ccccc1
IC50 [1]: 19 µM
inhibition at 25 µM [2]: 20%
Activity [3]: 60
inhibition at 25 µM [4]: 37%
Activity [5]: 103
Activity [6]: 101
Activity [7]: 65
Activity [8]: 8.6%
Activity [9]: 8.1%
Activity [10]: 10%
Activity [11]: 164
Activity [12]: 155

c1ccc2c(c1)[I+]c1ccccc1-2 [DIPHENYLENEIODONIUM]
IC50 [13]: 10.2 µM

COC(=O)[C@@H](N)CCCNC(=N)N[N+](=O)[O-] [L-NAME]
IC50 [1]: 36 µM

O=c1c(O)c(-c2ccc(O)c(O)c2)oc2cc(O)cc(O)c12 [QUERCETIN]
IC50 [14]: 5.5 µM
IC50 [15]: 2.5 µM
IC50 [16]: 3.1 µM
IC50 [17]: 4 µM

Cc1c(C)c2c(c(C)c1O)CCC(C)(C(=O)O)O2 (stereo unspecified) [TROLOX]
IC50 [18]: 40.5 µM

COc1cc(CCCc2c(OC)cc(O)c(OC)c2OC)ccc1O [VISCOLIN]
IC50 [14]: 12 µM
IC50 [15]: 1.4 µM
IC50 [16]: 8.3 µM
IC50 [17]: 2.5 µM
inhibition [19]: 34.4%
inhibition at 5 µM [20]: 36.7%
IC50 [1]: 24 µM
Activity [3]: 72
IC50 [18]: 49.2 µM
inhibition [21]: 48.8%
inhibition at 25 µM [22]: 53.5%
Activity [5]: 112
Activity [6]: 99
Activity [7]: 67
Activity [8]: 9.6%
Activity [9]: 8.9%
Activity [10]: 14.6%
IC50 [13]: 29.2 µM
Activity [11]: 155
Activity [12]: 121
